{"data": "Published values gathered from unrelated publications", "target": "Serine/threonine-protein kinase MRCK beta (CDC42BPB, Homo sapiens, UniProt Q9Y5S2)", "note": "Each line is one published result; the experiments were not run side by side."}
{"SMILES": "O=C(O)[C@@H]1[C@@H](Cn2nnc3ccccc3c2=O)CC[C@H]1C(=O)c1ccc(OCCC2CCOCC2)cc1", "effect on": "cell-free assay", "method": "competition with immobilised ligand", "tested at": "1 µM", "remaining binding [%]": 96}
{"SMILES": "CNC(=O)[C@@H]1CC[C@@H](n2c(-c3ccc4cnccc4c3)nc3ccc(C(=O)NCc4cccc(C(N)=O)c4)cc32)C1", "effect on": "binding", "method": "competition with immobilised ligand", "tested at": "1 µM", "remaining binding [%]": 100}
{"SMILES": "Cc1cnc(Nc2ccc(C(=O)N3CCC(N4CCCC4)CC3)cc2)nc1-c1cc2ccccc2s1", "effect on": "binding", "method": "competition with immobilised ligand", "tested at": "1 µM", "remaining binding [%]": 59}
{"SMILES": "c1cncc(-c2cccc(Nc3nccc(NC4CCCCC4)n3)c2)c1", "effect on": "binding", "method": "competition with immobilised ligand", "tested at": "10 µM", "remaining binding [%]": 99}
{"SMILES": "Cc1cnn2ncc(-c3ccnc(N(C)C)n3)c2c1", "effect on": "binding", "tested at": "1 µM", "remaining binding [%]": 100}
{"SMILES": "O=C(NCCCN1CCOCC1)c1ccc(Nc2ncc(Cl)c(-c3ccc(Cl)s3)n2)cc1", "effect on": "binding", "method": "competition with immobilised ligand", "tested at": "1 µM", "remaining binding [%]": 100}
{"SMILES": "c1cnn2ncc(-c3ccnc(N4CCC45COC5)n3)c2c1", "effect on": "binding", "tested at": "1 µM", "remaining binding [%]": 94}
{"SMILES": "COc1ccc2cc(OCC3(C(=O)O)CN(C(=O)c4ccc(F)cc4)C3)ccc2c1", "effect on": "cell-free assay", "method": "competition with immobilised ligand", "tested at": "1 µM", "remaining binding [%]": 100}
{"SMILES": "CCN1CCN(Cc2ccc(C(=O)Nc3ccc(C)c(Oc4ccc5c(c4)CC(=O)N5)c3)cc2C(F)(F)F)CC1", "effect on": "binding", "method": "competition with immobilised ligand", "tested at": "1 µM", "remaining binding [%]": 77}
{"SMILES": "C[C@H]1CCN(c2nccc(-c3cnn4ncccc34)n2)C1", "effect on": "binding", "tested at": "1 µM", "remaining binding [%]": 100}
{"SMILES": "Cc1cc(-n2nc(Cc3cc(F)cc(C(F)(F)F)c3)nc2C)ccc1C(N)=O", "effect on": "cell-free assay", "method": "competition with immobilised ligand", "tested at": "1 µM", "remaining binding [%]": 100}
{"SMILES": "CN(C)c1nccc(-c2cnn3ncccc23)n1", "effect on": "binding", "tested at": "1 µM", "remaining binding [%]": 100}
{"SMILES": "Nc1ncc2c(n1)-c1c([nH]c3ccc(C#CC4CC4)cc13)CCCC2", "effect on": "binding", "method": "competition with immobilised ligand", "tested at": "1 µM", "remaining binding [%]": 93}
{"SMILES": "CO[C@@H](C)c1c(Nc2ccc([C@@H](N(C)C(=O)C3CCS(=O)(=O)CC3)C(F)(F)F)cc2)cnc2cc(Cl)nn12", "effect on": "cell-free assay", "method": "competition with immobilised ligand", "tested at": "1 µM", "remaining binding [%]": 89}
{"SMILES": "O=C(c1ccc(Nc2ncc(Cl)c(-c3ccc(Cl)s3)n2)cc1)N1CCC(N2CCCC2)CC1", "effect on": "binding", "method": "competition with immobilised ligand", "tested at": "1 µM", "remaining binding [%]": 92}
{"SMILES": "N[C@H]1CCN(c2nccc(-c3cnn4ncccc34)n2)C1", "effect on": "binding", "tested at": "1 µM", "remaining binding [%]": 88}
{"SMILES": "Nc1c(C(=O)NCc2ccc(C(=O)NCCCC3CCCCC3)cc2)cnn1-c1ccccc1", "effect on": "cell-free assay", "method": "competition with immobilised ligand", "tested at": "0.1 µM", "remaining binding [%]": 100}
{"SMILES": "O=C(Nc1c[nH]nc1C(=O)NC1CCNCC1)c1cc(F)cc(F)c1", "effect on": "binding", "method": "competition with immobilised ligand", "tested at": "1 µM", "remaining binding [%]": 100}
{"SMILES": "COCCOc1nc(-c2ccc(Cl)nc2)nc2c1CN(C(=O)c1ncn3ccccc13)CC2", "effect on": "cell-free assay", "method": "competition with immobilised ligand", "tested at": "0.1 µM", "remaining binding [%]": 100}
{"SMILES": "C=CC(=O)N1CCC(C(=O)NCC(=O)N2CCN(c3nc(-c4cnc(N)nc4C(F)F)nc(N4CCOCC4)n3)CC2)CC1", "effect on": "binding", "method": "competition with immobilised ligand", "tested at": "1 µM", "remaining binding [%]": 99}
